Screens from PubChem.
Only some compounds are listed: those with a hit (about 1.8% of all), similar ones and a draw of the others.
M5 PAM – human M5 muscarinic receptor positive allosteric modulators, primary screen, CHO-K1 cells, Fluo-8 calcium fluorescence; CHO-K1 hM5, ACh EC20 PAM; 0% = ACh EC20, 100% = ACh EC100; 360,000 tested, 0.3% active; activation, % at 3 µM; AID 624038, 2012; Muscarinic acetylcholine receptor M5 (Homo sapiens), P08912;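 active = activation above the run cutoff, the mean activation of all test compounds plus 3 SD, cut at about 18% in these data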
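System: CHO-K1 hM5 cells. Reagent: acetylcholine, EC20 level. Compound dosing: single dose, 3 µM nominal final test concentration. Timing: Post-acetylcholine fluorescence recording 140 s. Detection: Fluo-8 calcium fluorescence. Read-out: % activation, ACh-normalized. Benchmarks: ACh EC20 and EC100 wells. Repeats: singlicate, one well per test compound.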
CHRM5 agonist – human M5 muscarinic receptor agonists, primary screen, CHO-K1 cells, Fluo-8 calcium fluorescence. Muscarinic acetylcholine receptor M5 (Homo sapiens), P08912. 360,000 tested, 0.19% active. activation, % at 3 µM. CHO-K1 hM5 cells; 0% DMSO wells, 100% maximal acetylcholine response;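 active = activation above the run's mean over test compounds plus 3 SD, cut at about 23% in these data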;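 also: signal is peak over basal fluorescence ratio across the kinetic read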
CHRM4 antagonist – human M4 muscarinic receptor antagonists, primary screen, CHO cells, Fluo-8 calcium fluorescence; Muscarinic acetylcholine receptor M4 (Homo sapiens), P08173; CHO-hM4 cells, ACh EC80; inhibition, % at 3 µM; 360,000 tested, 0.73% active; AID 624125, 2012;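 active = inhibition above its plate's cutoff, the mean inhibition of sample wells plus 3 SD, cut at about 27% in these data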
Target sequence (P08173 whole entry, looked up): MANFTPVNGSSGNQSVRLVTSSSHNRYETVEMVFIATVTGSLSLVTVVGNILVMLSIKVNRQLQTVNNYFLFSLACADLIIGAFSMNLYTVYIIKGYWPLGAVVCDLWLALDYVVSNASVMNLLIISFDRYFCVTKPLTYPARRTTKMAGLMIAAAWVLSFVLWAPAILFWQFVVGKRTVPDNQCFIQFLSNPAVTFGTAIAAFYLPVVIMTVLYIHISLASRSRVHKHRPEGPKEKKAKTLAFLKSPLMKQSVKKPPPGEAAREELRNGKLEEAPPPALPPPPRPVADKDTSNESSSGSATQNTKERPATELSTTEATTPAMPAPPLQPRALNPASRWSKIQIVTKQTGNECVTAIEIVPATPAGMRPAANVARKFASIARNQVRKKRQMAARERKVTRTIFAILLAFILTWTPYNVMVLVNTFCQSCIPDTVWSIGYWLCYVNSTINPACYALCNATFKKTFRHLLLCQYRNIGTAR
M5 antag – human M5 muscarinic receptor antagonists, primary screen, CHO cells, Fluo-8 calcium fluorescence; Muscarinic acetylcholine receptor M5 (Homo sapiens), P08912; CHO-hM5 cells, ACh EC80; inhibition, % at 3 µM; 360,000 tested, 0.59% active; AID 624040, 2012;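 active = inhibition above a per-plate cutoff, the mean of that plate's test compounds plus 3 SD, cut at about 27% in these data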
CHRM4 agonist – human M4 muscarinic receptor agonists, primary screen, CHO-K1 cells, Fluo-8 calcium fluorescence | activation, % at 3 µM | 360,000 tested, 0.14% active | AID 624127, 2012 | CHO-K1 hM4/Gqi5; vehicle 0%, full acetylcholine response 100% | Muscarinic acetylcholine receptor M4 (Homo sapiens), P08173;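 active = activation above the run mean over all test wells plus 3 SD, cut at about 32% in these data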;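 also: peak over basal fluorescence ratio per well then scaled between controls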
M4 PAM – human M4 muscarinic receptor positive allosteric modulators, primary screen, CHO-K1 cells, Fluo-8 calcium fluorescence; Muscarinic acetylcholine receptor M4 (Homo sapiens), P08173; CHO-K1 hM4/Gqi5, ACh EC20; 0% = ACh EC20, 100% = maximal ACh; activation, % at 3 µM; 360,000 tested, 0.4% active; AID 624126, 2012;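 active = activation above its plate's cutoff, the mean activation of sample wells plus 3 SD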
Hits are given with their value; i = inactive.

SMILES	M5 PAM	CHRM5 agonist	CHRM4 antagonist	M5 antag	CHRM4 agonist	M4 PAM
COc1ccc(S(N)(=O)=O)cc1C(N)=O	i	i	i	i	i	i
C=CCn1c2ccccc2c2nnc(SCC(N)=O)nc21	i	i	i	i	i	i
OCCN(CC#CC(O)(c1ccccc1)c1ccccc1)CCO	i	i	i	i	i	i
COC(=O)[C@@H](Cc1ccccc1)NC(=O)[C@H]1CCC(=O)N1C(=O)OCc1ccccc1	i	i	i	i	i	i
CC(CNc1ccc(Cl)cc1)(CNc1ccc(Cl)cc1)[N+](=O)[O-]	i	i	i	i	i	i
CC(Oc1ccc(Br)cc1)C(=O)Nc1ccc(S(=O)(=O)N(C)C2CCN(C)CC2)cc1 (stereo not given)	i	62	31	i	96	i
O=C(CSc1n[nH]c(=O)n1Cc1ccccc1)Nc1ccc(F)c(F)c1F	i	i	i	i	i	i
CC(C)[C@H](NC(=O)c1ccccc1F)C(=O)NCc1ccc(S(N)(=O)=O)cc1	i	i	i	i	i	15.4
O=S(=O)(Nc1nc2ccccc2[nH]1)c1ccc2ccccc2c1	i	i	70.4	38.9	i	i
COc1ccc(Cc2nnc(NC(=O)CSc3ccccc3)s2)cc1	i	i	i	i	i	i
CC(=O)Nc1ccccc1NC(=O)C/C(C)=N/NC(=O)c1ccc([N+](=O)[O-])c(Cl)c1	i	i	i	i	i	23.7
CCO[C@@H]1OC(C(=O)NCc2ccccc2)=C[C@H](c2csc3ccccc23)[C@H]1CCCO	i	i	27	i	42	i
Cc1cccc(C(=O)NNC(=S)NC(=O)c2ccccc2)c1	i	57	i	i	118	i
CN1/C(=C/C(=O)CSc2ccccc2C(=O)O)C(C)(C)c2ccccc21	i	i	i	i	i	i
COc1ccc(S(=O)(=O)Nc2ccc(S(=O)(=O)NCC3CCCO3)cc2)cc1 (stereo not given)	i	i	i	i	i	i
O=C1CC(c2ccccc2)CN1C(=O)c1cccnc1 (stereo not given)	19	i	i	i	i	i
COc1ccc2c(c1)c1c3n2CCN(C)C3=NCC1	i	i	i	i	i	15
CC(O)(c1cccnc1)c1nc(/C=C/c2ccccc2)cs1 (stereo not given)	i	i	i	i	i	i
COc1ccc(C(=O)CCC(=O)N2CCN(c3ccccc3)CC2)cc1	i	i	i	i	i	i
CC(C)(C#CCN1CCCCC1)OCCOC(c1ccccc1)c1ccccc1	i	i	96.7	30.0	i	i
CCc1ccccc1NC(=S)Nn1cnnc1	i	i	i	i	i	i
O=C(NCc1ccco1)c1cccc2c1C(=O)c1ccc(N3CCCC3)cc1S2(=O)=O	i	i	i	i	40	i
COc1ccc(S(=O)(=O)N(C)c2ccc(C(=O)Nc3ccccc3C(=O)N3CCOCC3)cc2)cc1OC	i	i	i	i	i	i
CCOC(=O)C1=C(C)N(CCO)C(=O)NC1c1ccccc1 (stereo not given)	20	i	i	i	i	i
CCCn1cc(SCC(=O)Nc2ccc3c(c2)OCO3)c2ccccc21	i	29	i	i	i	i
SMILES	M5 PAM	CHRM5 agonist	CHRM4 antagonist	M5 antag	CHRM4 agonist	M4 PAM
C=CC(=O)N=c1sc2ccccc2n1-c1ccccc1	i	i	i	i	i	i
Cc1cc2c(SCC(=O)NC3CCCC3)ncnc2s1	i	i	i	i	i	i
N#Cc1ccccc1/C=C/C(=O)N1CCOCC1	i	33.6	i	i	i	i
CC(=O)c1cc(C(=O)Nc2ccccc2C(=O)O)oc1C	i	i	i	i	i	32
OCCOc1nnnn1-c1ccccc1	i	i	i	i	i	i
O=[N+]([O-])c1cc([N+](=O)[O-])c(Oc2cccc3ccccc23)cc1NN1CCCCC1	i	i	i	i	i	30.5
Cc1ccccc1C(=O)NNC(=S)NC(=O)c1ccccc1	i	i	i	i	41	i
CCOC(=O)C1=C(COC(=O)COc2ccccc2C#N)NC(=O)NC1C (stereo not given)	i	i	i	i	i	i
O=C1/C(=C\c2ccc(C(F)(F)F)cc2)CSc2sccc21	i	i	i	i	i	i
CC1CCN(CCCCOc2cccc(C(C)C)c2)CC1	i	i	33.7	i	i	i
CC1(Cc2cc(Cl)ccc2C(F)(F)F)C(=O)Nc2cc(C(F)(F)F)ccc21 (stereo not given)	i	i	i	i	i	i
CC1CN=C(NC2CCCCC2C)S1 (stereo not given)	i	i	27.2	i	i	i
CC(=O)c1ccccc1OC(=O)c1ccco1	i	i	i	i	i	22.9
COc1ccc(-c2cc(C(=O)N3CCN(c4ccccc4O)CC3)c3ccccc3n2)cc1	i	i	29	i	i	i
CCc1nc2c(OCc3ccccc3C(=O)OC)cccn2c1N(C)C(=O)c1cccc(OC)c1	i	i	i	i	i	i
S=c1[nH]nc(CN2CCCCC2)n1Cc1ccccc1	i	i	31.5	i	i	i
O=C(Nc1ccccc1C(F)(F)F)N1CCN(C(c2ccccc2)c2ccccc2)CC1	i	i	35.3	30.0	i	i
CC(=O)c1ccc(N2CCN(S(=O)(=O)c3c(C)[nH]c(C)c3C(=O)N3CCCCC3)CC2)cc1	i	i	i	i	i	i
CCc1cccc(N(C)C(N)=Nc2cccc3ccccc23)c1	i	i	i	i	i	i
CCN(CC)c1ccc(C(=C2C=CC(=[N+](CC)CC)C=C2)c2ccccc2)cc1	i	30	99	85	66	i
CCN(CC)CCNC(=O)c1ccc(NC(=O)c2ccc(Cl)c(S(=O)(=O)N3CCCCCC3)c2)cc1	i	i	70	79	i	i
Cc1cc(N2C(=O)C(O)=C(C(=O)c3cccs3)C2c2ccc(F)cc2)no1 (stereo not given)	19	i	i	i	i	i
